Measured values from paper PMC7825188 (CPT: Pharmacometrics & Systems Pharmacology, 2020).
Where two headings read alike, the source gives them in different places.

Key:
Human mass balance study = assay type: in vivo; conditions: assigned to biliary clearance (Model 1) or unabsorbed drug (Model 2)
[1] = Study MBCT103: safety and tolerability; assay type: in vivo, human
How it was run: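 AEs and SAEs were recorded from check-in on day −1 until a follow-up call 14 days after the last acumapimod dose. TEAEs were AEs that were new after treatment or worsened in intensity or frequency. Intensity was graded mild, moderate or severe. The safety set comprised all subjects receiving ≥1 acumapimod dose.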

[2] = assay type: in vivo, human; conditions: MBCT102
How it was run: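 Healthy men (18–65 y, BMI 18–30, nonsmokers) completed two periods ≥14 days apart. Period 1 was a single oral 14 mg dose (2 × 7 mg capsules). In period 2, azithromycin 500 mg was given daily on days −1 to 2, with acumapimod on day 1. Plasma (K2EDTA) was sampled predose to 168 h, plus 336 h in period 2, and assayed by LC-MS/MS (1.0–1,000 ng/mL). Noncompartmental Cmax and AUCs were ln-transformed and analysed by ANOVA, giving GMR with 90% CI.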

[3] = Study MBCT102: safety and tolerability; assay type: in vivo, human
How it was run: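 AEs and SAEs were recorded from check-in on day −1 until the post-study physical examination (day 15). TEAEs were AEs that were new after treatment or worsened in intensity or frequency. Intensity was graded mild, moderate or severe.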

[4] = assay type: in vivo, human; conditions: MBCT103
How it was run: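 Healthy men received period 1 as in the azithromycin study (single 14 mg oral dose). In period 2, itraconazole oral solution 200 mg was given once daily on days 1–14, with a single acumapimod dose on day 7, 2 h post-itraconazole. Washout was ≥16 days. Plasma was sampled predose to 192 h and assayed by LC-MS/MS. Noncompartmental Cmax and AUCs were ln-transformed and analysed by ANOVA, giving GMR with 90% CI.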

CYP3A4 = CYP3A4 (Homo sapiens, UniProt P08684); test: In vitro CYP phenotyping of acumapimod; assay type: in vitro ADME; conditions: both models; based on in vitro phenotyping data
P‐glycoprotein (P‐gp) = P‐glycoprotein (P‐gp) (Homo sapiens, UniProt P08183); test: P-gp substrate status of acumapimod; assay type: in vitro ADME
[5] = acumapimod + azithromycin relative to acumapimod alone
[6] = azithromycin, upper 90% CI of GMR
[7] = with azithromycin vs. acumapimod alone
[8] = acumapimod + itraconazole vs. acumapimod alone
[9] = itraconazole, upper 90% CI of GMR
[10] = with itraconazole relative to acumapimod alone

Sequence of CYP3A4 (P08684 whole entry): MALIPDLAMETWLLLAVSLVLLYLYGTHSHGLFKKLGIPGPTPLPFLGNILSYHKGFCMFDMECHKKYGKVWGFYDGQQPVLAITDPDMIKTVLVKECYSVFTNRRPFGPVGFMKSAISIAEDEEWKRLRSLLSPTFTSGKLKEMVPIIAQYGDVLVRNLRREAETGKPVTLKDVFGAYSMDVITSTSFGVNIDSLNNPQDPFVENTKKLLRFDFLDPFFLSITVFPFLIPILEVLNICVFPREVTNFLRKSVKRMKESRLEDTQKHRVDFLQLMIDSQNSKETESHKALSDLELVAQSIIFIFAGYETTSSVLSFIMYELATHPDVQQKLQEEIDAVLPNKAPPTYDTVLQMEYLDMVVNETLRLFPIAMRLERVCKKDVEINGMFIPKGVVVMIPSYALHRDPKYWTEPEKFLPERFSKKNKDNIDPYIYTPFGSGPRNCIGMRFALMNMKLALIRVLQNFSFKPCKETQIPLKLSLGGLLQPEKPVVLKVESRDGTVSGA
Sequence of P‐glycoprotein (P‐gp) (P08183 whole entry): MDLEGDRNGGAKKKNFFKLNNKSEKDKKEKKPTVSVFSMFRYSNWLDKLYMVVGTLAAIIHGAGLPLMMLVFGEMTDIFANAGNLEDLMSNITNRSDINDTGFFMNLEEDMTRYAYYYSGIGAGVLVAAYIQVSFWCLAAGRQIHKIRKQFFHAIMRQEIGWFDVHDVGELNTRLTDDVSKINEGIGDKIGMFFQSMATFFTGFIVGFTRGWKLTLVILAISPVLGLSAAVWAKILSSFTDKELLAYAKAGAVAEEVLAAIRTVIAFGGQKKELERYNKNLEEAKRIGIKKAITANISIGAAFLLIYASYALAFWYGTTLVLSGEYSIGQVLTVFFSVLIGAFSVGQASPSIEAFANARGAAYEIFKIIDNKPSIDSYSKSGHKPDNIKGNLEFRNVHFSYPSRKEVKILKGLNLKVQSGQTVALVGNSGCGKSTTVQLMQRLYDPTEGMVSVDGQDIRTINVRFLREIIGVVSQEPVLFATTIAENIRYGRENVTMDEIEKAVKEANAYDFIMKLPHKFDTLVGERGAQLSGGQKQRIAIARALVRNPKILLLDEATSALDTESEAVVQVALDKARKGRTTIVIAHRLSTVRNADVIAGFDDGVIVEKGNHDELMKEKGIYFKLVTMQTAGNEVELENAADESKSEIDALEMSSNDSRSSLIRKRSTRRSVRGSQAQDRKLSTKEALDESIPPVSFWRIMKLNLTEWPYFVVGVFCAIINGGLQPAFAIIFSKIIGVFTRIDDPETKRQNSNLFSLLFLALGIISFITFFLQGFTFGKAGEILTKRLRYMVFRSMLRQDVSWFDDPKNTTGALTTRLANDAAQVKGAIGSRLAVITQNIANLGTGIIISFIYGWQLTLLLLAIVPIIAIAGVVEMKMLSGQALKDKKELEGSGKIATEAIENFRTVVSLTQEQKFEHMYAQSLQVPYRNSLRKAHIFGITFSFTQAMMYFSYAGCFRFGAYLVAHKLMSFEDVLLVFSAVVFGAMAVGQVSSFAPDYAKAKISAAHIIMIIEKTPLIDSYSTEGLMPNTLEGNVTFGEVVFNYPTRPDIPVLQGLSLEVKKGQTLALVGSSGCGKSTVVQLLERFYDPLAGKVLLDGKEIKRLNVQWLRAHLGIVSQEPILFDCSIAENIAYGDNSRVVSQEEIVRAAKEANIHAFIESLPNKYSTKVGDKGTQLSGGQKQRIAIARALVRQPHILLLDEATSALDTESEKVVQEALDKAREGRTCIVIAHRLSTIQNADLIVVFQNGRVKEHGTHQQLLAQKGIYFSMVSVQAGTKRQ

Compound: Cc1ccc(C(=O)NC2CC2)cc1-n1ncc(C(=O)c2cccc(C#N)c2)c1N [acumapimod]
- dose recovered in the feces (Human mass balance study): 33.9%
- deaths, SAEs, severe TEAEs [1]: No deaths, SAEs, or severe TEAEs were reported
- treatment-related TEAEs [1]: No TEAEs were judged to be treatment related
- vital signs, electrocardiogram, laboratory parameters [1]: No safety concerns were raised
- subjects reporting TEAEs ([1]; 6 of 16 subjects, both periods): 37.5%
- number of TEAEs, overall ([1]; 16 subjects, both periods): 10
- number of TEAEs ([1]; acumapimod and itraconazole (period 2)): 8
- liver function tests and central nervous system AEs ([1]; co‐administration of acumapimod and itraconazole): no clinically meaningful changes
- AUC0–t ratio (adjusted GMR) [2, 5]: 105.65%
- AUC0–∞ ratio (adjusted GMR) [2, 5]: 104.32%
- Cmax ratio (adjusted GMR) [2, 5]: 106.34%
- upper limit of the interaction, AUC0–t [2, 6]: 112%
- upper limit of the interaction, AUC0–∞ [2, 6]: 110%
- upper limit of the interaction, Cmax [2, 6]: 115%
- increase of geometric mean AUC0–∞ [2, 7]: 4.3%
- increase of geometric mean Cmax [2, 7]: 6.3%
- SAEs or deaths [3]: No SAEs or deaths were reported
- safety laboratory, vital signs, electrocardiogram, physical examination [3]: No clinically relevant findings
- subjects reporting TEAEs ([3]; 8 of 16 subjects, both periods): 50%
- number of TEAEs, overall ([3]; 16 subjects, both periods): Fifteen
- number of TEAEs ([3]; acumapimod alone (period 1)): 7
- number of TEAEs ([3]; acumapimod with azithromycin (period 2)): 8
- intensity of TEAEs ([3]; all TEAEs): mild or moderate
- TEAE considered likely related to acumapimod ([3]; one TEAE, first exposure (acumapimod alone)): acneiform rash
- AUC0–t ratio (adjusted GMR) [4, 8]: 110.09%
- AUC0–∞ ratio (adjusted GMR) [4, 8]: 110.22%
- Cmax ratio (adjusted GMR) [4, 8]: 99.44%
- upper limit of interaction, AUC0–t [4, 9]: 120%
- upper limit of interaction, AUC0–∞ [4, 9]: 120%
- upper limit of interaction, Cmax [4, 9]: 109%
- change in Cmax [4, 10]: no change
- increase of geometric mean AUC0–t [4, 10]: 10%
- increase of geometric mean AUC0–∞ [4, 10]: 10%
- share of CYP‐mediated metabolism assigned to CYP3A4 (CYP3A4): 97.8%
- P-gp substrate status (P‐glycoprotein (P‐gp)): substrate of P‐glycoprotein (P‐gp)
